The results in this text go back to PubChem BioAssay AID488780 (The Scripps Research Institute Molecular Screening Center, 2010).

Calls of active or inactive are those of the source.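 How the source made its calls: active means IC50 at or below 5 µM; inactive means the rest.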

This assay deals with Steroidogenic factor 1 (Homo sapiens) (UniProt Q13285). In words: SF-1 inhibitor potency in reporter cells, dose response, selectivity assay for LRH1 inverse agonist project, cell-based, luminescence (AID 488780). The following applies: HEK293T SF-1 5xSFRE luciferase reporter, 20 h; for fold change, <1 = inhibition: at 10 µM (top of the series). The method in brief: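 Schedule: 24 h bulk transfection before replating, then 20 h compound exposure; assay system: HEK293T with SF-1 and 5xSFRE luciferase reporter; evaluation: IC50 from percent inhibition versus DMSO; measured by: luminescence from SFRE-driven luciferase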
Sequence of Steroidogenic factor 1 (Homo sapiens) (Q13285 whole entry, looked up): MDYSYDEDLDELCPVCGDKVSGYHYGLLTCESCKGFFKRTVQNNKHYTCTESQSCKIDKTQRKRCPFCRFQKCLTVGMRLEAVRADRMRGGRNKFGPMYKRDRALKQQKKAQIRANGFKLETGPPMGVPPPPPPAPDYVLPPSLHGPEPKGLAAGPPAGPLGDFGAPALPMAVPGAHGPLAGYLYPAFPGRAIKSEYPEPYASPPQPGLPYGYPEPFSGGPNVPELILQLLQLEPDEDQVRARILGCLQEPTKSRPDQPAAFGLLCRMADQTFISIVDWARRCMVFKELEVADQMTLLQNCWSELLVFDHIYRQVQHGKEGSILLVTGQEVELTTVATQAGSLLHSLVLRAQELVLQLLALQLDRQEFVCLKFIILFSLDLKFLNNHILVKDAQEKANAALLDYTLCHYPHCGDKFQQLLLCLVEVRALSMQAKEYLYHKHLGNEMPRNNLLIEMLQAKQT

As for `O=c1cc(N2CCN(c3ccccc3)CC2)[nH]c(=O)n1C1CCCCC1`, the “fold change, <1 = inhibition” value was “inactive”. On to `CCn1c(=O)cc(N2CCN(c3cccc(Cl)c3)CC2)[nH]c1=O`, for which the “fold change, <1 = inhibition” value is “inactive”.

As for `O=c1cc(N2CCN(c3nc(-c4ccccc4)ns3)CC2)[nH]c(=O)n1C1CCCCC1`, the “fold change, <1 = inhibition” value is “inactive”.

Take `O=c1cc(N2CCN(C3CCCCC3)CC2)[nH]c(=O)n1C1CCCCC1`: the IC50 entry was “inactive”. In the case of `C=CCn1c(=O)cc(N2CCN(c3cccc(C(F)(F)F)c3)CC2)[nH]c1=O`, the “fold change, <1 = inhibition” value was “inactive”. In the case of `O=c1cc(N2CCN(c3cccc(Cl)c3Cl)CC2)[nH]c(=O)n1C1CCCCC1`, the “fold change, <1 = inhibition” value is “inactive”. For `O=c1cc(N2CCN(c3cccc(Cl)c3)CC2)[nH]c(=O)n1C1CCCCC1`, the IC50 was > 10 µM (inactive). As for `Cc1cc(C)cc(N2CCN(c3cc(=O)n(C4CCCCC4)c(=O)[nH]3)CC2)c1`, the “fold change, <1 = inhibition” value was “inactive”. Still for that read-out and setting: next, `O=c1cc(N2CCN(c3ccnc4cc(Cl)ccc34)CC2)[nH]c(=O)n1C1CCCCC1`: “inactive”; `O=c1cc(N2CCN(Cc3ccc(Cl)cc3)CC2)[nH]c(=O)n1C1CCCCC1`: “inactive”; `O=c1cc(N2CCN(c3ccccn3)CC2)[nH]c(=O)n1C1CCCCC1`: “inactive”.

`CCn1c(=O)cc(N2CCN(c3cccc(C(F)(F)F)c3)CC2)[nH]c1=O`: the “fold change, <1 = inhibition” value was “inactive”.

Take `O=c1cc(N2CCN(c3cccc(Cl)n3)CC2)[nH]c(=O)n1C1CCCCC1`: the “fold change, <1 = inhibition” value is “inactive”. With `O=c1cc(N2CCN(c3cccc(C(F)(F)F)c3)CC2)[nH]c(=O)n1C1CCCCC1`, the “fold change, <1 = inhibition” value was “inactive”. Same read-out and setting: next, `CC(C)Cn1c(=O)cc(N2CCN(c3cccc(C(F)(F)F)c3)CC2)[nH]c1=O`: “inactive”. Still for that read-out and setting: next, `Cn1c(=O)cc(N2CCN(c3cccc(Cl)c3)CC2)[nH]c1=O`: “inactive”.
